Results reported in ChEMBL document CHEMBL3822395, “2-Aryl-3-(2-morpholinoethyl)thiazolidin-4-ones: Synthesis, anti-inflammatory in vivo, cytotoxicity in vitro and molecular docking studies” (Eur J Med Chem, 2016).
Calls of active or inactive are those of the source. No cut-off for these calls is given here.

Experiments:
[1] = Cytotoxicity against African green monkey Vero cells assessed as cell viability at 500 ug/ml by MTT assay; type: cell-based; conditions: chlorocebus sabaeus, read-out: Activity
Procedure, shortened: (§1)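 Vero cells were seeded at 2×10^6 cells mL⁻¹ in E-MEM with 10% FBS and antibiotics, then left to attach for 24 h and 48 h before treatment. Dilutions were 62.5–1000 µg/mL in E-MEM. After a PBS wash, cells got MTT 1 mg/mL for 4 h at 37 °C in the dark. Formazan was dissolved in DMSO and read at 540 nm. Viability % = AT/AC × 100. Three independent experiments.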

Mus musculus [2] = assay: Antiinflammatory activity in BALB/c mouse ear assessed as inhibition of croton oil-induced heat in ear up to 333 mg/kg administered topically on ear measured at 6 hrs relative to control; type: functional, organism-based
Procedure, shortened: (§2)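 Male BALB/c mice, 3 per group, dosed at 33–333 mg/Kg. Ears were checked at 6 h for heat, redness and swelling against a croton oil-induced control (2 μg/ear in acetone).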

Mus musculus [3] = assay: Antiinflammatory activity in BALB/c mouse ear assessed as inhibition of croton oil-induced ear swelling up to 333 mg/kg administered topically on ear measured at 6 hrs relative to control; type: functional, organism-based; procedure, shortened: as §2
[4] = Cytotoxicity against African green monkey Vero cells assessed as cell viability at 125 ug/ml by MTT assay; type: cell-based; conditions: chlorocebus sabaeus, read-out: Activity; procedure, shortened: as §1
[5] = Cytotoxicity against African green monkey Vero cells assessed as cell viability at 1000 ug/ml by MTT assay; type: cell-based; conditions: chlorocebus sabaeus, read-out: Activity; procedure, shortened: as §1
[6] = Cytotoxicity against African green monkey Vero cells assessed as cell viability at 250 ug/ml by MTT assay; type: cell-based; conditions: chlorocebus sabaeus, read-out: Activity; procedure, shortened: as §1
Mus musculus [7] = assay: Antiinflammatory activity in BALB/c mouse ear assessed as inhibition of croton oil-induced ear redness up to 333 mg/kg administered topically on ear measured at 6 hrs relative to control; type: functional, organism-based; procedure, shortened: as §2
[8] = Cytotoxicity against African green monkey Vero cells assessed as cell viability at 62.5 ug/ml by MTT assay; type: cell-based; conditions: chlorocebus sabaeus, read-out: Activity; procedure, shortened: as §1
Mus musculus [9] = assay: Antiinflammatory activity in BALB/c mouse assessed as inhibition of croton oil-induced ear edema at 166 mg/kg administered topically on ear measured at 6 hrs; type: functional; conditions: topical
Procedure, shortened: (§3)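 Male BALB/c mice (25-35 g, mean 30 g), 3 per group. Ear edema induced with croton oil 2 μg/ear in acetone. Compounds were dosed at 33, 100, 166 and 333 mg/Kg, with indomethacin 33 mg/Kg as positive control. At 6 h a 6 mm ear punch was weighed and compared with untreated ears (edema index). Inhibition % = 100 × (1 − Vt/Vc) versus the control group.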

Mus musculus [10] = assay: Antiinflammatory activity in BALB/c mouse assessed as inhibition of croton oil-induced ear edema at 33 mg/kg administered topically on ear measured at 6 hrs; type: functional; conditions: topical; procedure, shortened: as §3

| SMILES | viability at 500 ug/ml [1] [%] | inhibition (Mus musculus [2]) | inhibition (Mus musculus [3]) | viability at 125 ug/ml [4] [%] | viability at 1000 ug/ml [5] [%] | viability at 250 ug/ml [6] [%] | inhibition (Mus musculus [7]) | viability at 62.5 ug/ml [8] [%] | inhibition in vivo at 166 mg/kg (Mus musculus [9]) [%] | inhibition in vivo at 33 mg/kg (Mus musculus [10]) [%] |
| --- | --- | --- | --- | --- | --- | --- | --- | --- | --- | --- |
| O=C1CSC(c2ccc(F)cc2)N1CCN1CCOCC1 (centres undefined) | 91 | Active | Active | 100 | 89 | 100 | Active | 100 | 39 |  |
| O=C1CSC(c2ccc(Cl)cc2)N1CCN1CCOCC1 (centres undefined) | 76 | Active | Active | 87 | 74 | 87 | Active | 87 | 44 |  |
| COc1ccc(C2SCC(=O)N2CCN2CCOCC2)cc1 (centres undefined) | 90 | Active | Active | 100 | 89 | 100 | Active | 100 | 54 |  |
| Cc1ccc(C2SCC(=O)N2CCN2CCOCC2)cc1 (centres undefined) | 76 | Active | Active | 87 | 73 | 80 | Active | 87 | 42 |  |
| COc1ccc2c(c1)c(CC(=O)O)c(C)n2C(=O)c1ccc(Cl)cc1 [INDOMETHACIN] |  |  |  |  |  |  |  |  |  | 58 |
| O=C1CSC(c2ccc(O)cc2)N1CCN1CCOCC1 (centres undefined) | 79 | Active | Active | 83 | 73 | 83 | Active | 83 | 45 |  |
| O=C1CSC(c2cccc([N+](=O)[O-])c2)N1CCN1CCOCC1 (centres undefined) | 92 | Active | Active | 100 | 92 | 100 | Active | 100 | 48 |  |
| O=C1CSC(c2ccccc2[N+](=O)[O-])N1CCN1CCOCC1 (centres undefined) | 91 | Active | Active | 98 | 83 | 98 | Active | 98 | 50 |  |
